Measured values from ChEMBL document CHEMBL1165950, “Design and synthesis of new potent anticancer pyrazoles with high FLT3 kinase inhibitory selectivity” (Bioorg Med Chem, 2010).

Key:
Assay type in all cases: functional
CCRF-CEM = assay: Cytotoxicity against human CCRF-CEM cells assessed as cell growth at 0.01 uM after 48 hrs by sulforhodamine B assay; details: read-out: Activity
In short: (§1)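 NCI-60 five-dose screen. Cells were grown in RPMI 1640 with 5% FBS and 2 mM L-glutamine, plated at 5000–40,000 cells/well and preincubated for 24 h. Time-zero plates were TCA-fixed. DMSO-solubilized drug was added at five concentrations (10-fold or ½-log serial dilutions) for 48 h at 37 °C, 5% CO2. Cells were TCA-fixed, stained with 0.4% SRB and read at 515 nm. Percent growth used time-zero, control and test absorbances.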

SN12C [1] = assay: Cytotoxicity against human SN12C cells assessed as cell growth at 100 nM after 48 hrs by sulforhodamine B assay; details: read-out: Activity
EKVX = assay: Cytotoxicity against human EKVX cells assessed as cell growth at 1 uM after 48 hrs by sulforhodamine B assay; details: read-out: Activity
MDA-MB-435 = assay: Cytotoxicity against human MDA-MB-435 cells assessed as cell growth at 10 uM; details: read-out: Activity
In short: (§2)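 NCI-60 screen: cells grown in RPMI 1640 with 5% FBS and 2 mM L-glutamine, plated at 5000–40,000 cells/well according to doubling time, and preincubated 24 h at 37 °C, 5% CO2. The single 10 µM dose (DMSO stock) was added, then incubated 48 h. Cells were TCA-fixed and stained with 0.4% SRB, read at 515 nm, and growth % calculated against time-zero and control plates.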

SN12C [2] = assay: Cytotoxicity against human SN12C cells assessed as cell growth at 10 uM; details: read-out: Activity; in short: as §2
[3] = Cytotoxicity against human […] cells assessed as cell growth at 0.001 uM after 48 hrs by sulforhodamine B assay; details: read-out: Activity
NCI-H23 = assay: Cytotoxicity against human NCI-H23 cells assessed as cell growth at 0.01 uM after 48 hrs by sulforhodamine B assay; details: NCI-H23, 48 h, read-out: Activity
HCT-116 [4] = assay: Cytotoxicity against human HCT116 cells assessed as cell growth at 0.01 uM after 48 hrs by sulforhodamine B assay; details: HCT-116, 48 h, read-out: Activity
M14 = assay: Cytotoxicity against human M14 cells assessed as cell growth at 0.01 uM after 48 hrs by sulforhodamine B assay; details: M14, 48 h, read-out: Activity
SK-MEL-2 = assay: Cytotoxicity against human SK-MEL-2 cells assessed as cell growth at 0.01 uM after 48 hrs by sulforhodamine B assay; details: SK-MEL-2, 48 h, read-out: Activity
SK-OV-3 = assay: Cytotoxicity against human SKOV3 cells assessed as cell growth at 0.01 uM after 48 hrs by sulforhodamine B assay; details: SK-OV-3, 48 h, read-out: Activity
SN12C [5] = assay: Cytotoxicity against human SN12C cells assessed as cell growth at 0.01 uM after 48 hrs by sulforhodamine B assay; details: read-out: Activity
HCT-116 [6] = assay: Cytotoxicity against human HCT116 cells assessed as cell growth at 0.001 uM after 48 hrs by sulforhodamine B assay; details: HCT-116, 48 h, read-out: Activity
HCT-15 = assay: Cytotoxicity against human HCT15 cells assessed as cell growth at 0.001 uM after 48 hrs by sulforhodamine B assay; details: HCT-15, 48 h, read-out: Activity
UACC-257 = assay: Cytotoxicity against human UACC257 cells assessed as cell growth at 0.001 uM after 48 hrs by sulforhodamine B assay; details: UACC-257, 48 h, read-out: Activity
MOLT-4 = assay: Growth inhibition of human MOLT4 cells after 48 hrs by sulforhodamine B assay; details: MOLT-4, 48 h
In short: (§3)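 NCI 60-cell screen, five-dose mode. Cells grown in RPMI 1640 with 5% FBS and 2 mM L-glutamine and plated at 5000-40,000 cells/well according to doubling time. After 24 h preincubation, a Tz plate was TCA-fixed. Five concentrations (10-fold or 1/2 log dilutions) were applied for 48 h at 37 °C. SRB staining read at 515 nm. IC50 taken from [(Ti-Tz)/(C-Tz)]×100 = 50.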

KM12 [7] = assay: Growth inhibition of human KM12 cells after 48 hrs by sulforhodamine B assay; details: KM12, 48 h; for CC50: read-out: LC50 (the source's name); in short: as §3
UACC-62 = assay: Growth inhibition of human UACC62 cells after 48 hrs by sulforhodamine B assay; details: UACC-62, 48 h; for CC50: read-out: LC50 (the source's name); in short: as §3
OVCAR-5 = assay: Growth inhibition of human OVCAR5 cells after 48 hrs by sulforhodamine B assay; details: OVCAR-5, 48 h; for CC50: read-out: LC50 (the source's name); in short: as §3
BT-549 [8] = assay: Cytotoxicity against human BT549 cells assessed as cell growth at 0.01 uM after 48 hrs by sulforhodamine B assay; details: BT-549, 48 h, read-out: Activity; in short: as §1
T47D = assay: Cytotoxicity against human T47D cells assessed as cell growth at 0.01 uM after 48 hrs by sulforhodamine B assay; details: read-out: Activity
A498 = assay: Growth inhibition of human A498 cells after 48 hrs by sulforhodamine B assay; details: A498, 48 h
In short: (§4)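 NCI five-dose SRB assay in RPMI 1640 with 5% FBS and 2 mM L-glutamine. Cells were preincubated 24 h, then exposed 48 h at 37 °C to five concentrations (10-fold or half-log serial dilutions from DMSO stocks). TCA fixation, SRB staining, and absorbance at 515 nm followed. IC50 was taken where [(Ti−Tz)/(C−Tz)]×100 = 50, with Tz as time-zero cell density.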

UO-31 [9] = assay: Growth inhibition of human UO31 cells after 48 hrs by sulforhodamine B assay; details: UO-31, 48 h; for CC50: read-out: LC50 (the source's name); in short: as §3
BT-549 [10] = assay: Growth inhibition of human BT549 cells after 48 hrs by sulforhodamine B assay; details: BT-549, 48 h; for CC50: read-out: LC50 (the source's name); in short: as §4
SN12C [11] = assay: Cytotoxicity against human SN12C cells assessed as cell growth at 1 uM after 48 hrs by sulforhodamine B assay; details: read-out: Activity
UO-31 [12] = assay: Cytotoxicity against human UO31 cells assessed as cell growth at 1 uM after 48 hrs by sulforhodamine B assay; details: UO-31, 48 h, read-out: Activity
MDA-MB-231 = assay: Cytotoxicity against human MDA-MB-231 cells assessed as cell growth at 1 uM after 48 hrs by sulforhodamine B assay; details: MDA-MB-231, 48 h, read-out: Activity
NCI-H322M = assay: Cytotoxicity against human NCI-H322M cells assessed as cell growth at 10 uM; details: read-out: Activity; in short: as §2
HOP-92 = assay: Cytotoxicity against human HOP92 cells assessed as cell growth at 10 uM after 48 hrs by sulforhodamine B assay; details: HOP-92, 48 h, read-out: Activity
KM12 [13] = assay: Cytotoxicity against human KM12 cells assessed as cell growth at 10 uM after 48 hrs by sulforhodamine B assay; details: KM12, 48 h, read-out: Activity

## Cc1cc(O)cc(-c2nn(CC#N)cc2-c2ccnc(-c3ccc(N(C)C)cc3)c2)c1
CCRF-CEM
  growth at 0.01 µM: 96%
SN12C [1]
  growth at 0.1 µM: 91%
EKVX
  growth at 1 µM: 29%
MDA-MB-435
  growth at 10 µM: -43.2%
SN12C [2]
  growth at 10 µM: 51.2%
[3]
  growth at 0.001 µM: 96%
NCI-H23
  growth at 0.01 µM: 96%
HCT-116 [4]
  growth at 0.01 µM: 98%
M14
  growth at 0.01 µM: 92%
SK-MEL-2
  growth at 0.01 µM: 108%
SK-OV-3
  growth at 0.01 µM: 98%
SN12C [5]
  growth at 0.01 µM: 90%
HCT-116 [6]
  growth at 0.001 µM: 95%
HCT-15
  growth at 0.001 µM: 86%
UACC-257
  growth at 0.001 µM: 96%
MOLT-4
  GI50: 3.17 µM
  LC50: > 100 µM
  TGI: 46 µM
KM12 [7]
  GI50: 1.63 µM
  TGI: 7.66 µM
  CC50: 29.2 µM
UACC-62
  GI50: 3.05 µM
  TGI: 14 µM
  CC50: 72.1 µM
OVCAR-5
  GI50: 1.49 µM
  TGI: 60.4 µM
  CC50: > 100 µM
BT-549 [8]
  growth at 0.01 µM: 91%
T47D
  growth at 0.01 µM: 90%
A498
  GI50: 3.03 µM
  LC50: > 100 µM
  TGI: 13.4 µM
UO-31 [9]
  GI50: 3.23 µM
  TGI: 32.5 µM
  CC50: > 100 µM
BT-549 [10]
  GI50: 2.77 µM
  TGI: 12.1 µM
  CC50: > 100 µM
SN12C [11]
  growth at 1 µM: 26%
UO-31 [12]
  growth at 1 µM: 19%
MDA-MB-231
  growth at 1 µM: 11%
NCI-H322M
  growth at 10 µM: 94.1%
HOP-92
  growth at 10 µM: -12%
KM12 [13]
  growth at 10 µM: -97%

## Cc1cc(O)cc(-c2nn(CC#N)cc2-c2ccnc(-c3ccc(Oc4ccccc4)cc3)c2)c1
CCRF-CEM
  growth at 0.01 µM: 93%
SN12C [1]
  growth at 0.1 µM: 86%
EKVX
  growth at 1 µM: -4%
MDA-MB-435
  growth at 10 µM: 60.5%
SN12C [2]
  growth at 10 µM: 60.2%
[3]
  growth at 0.001 µM: 97%
NCI-H23
  growth at 0.01 µM: 93%
HCT-116 [4]
  growth at 0.01 µM: 94%
M14
  growth at 0.01 µM: 96%
SK-MEL-2
  growth at 0.01 µM: 99%
SK-OV-3
  growth at 0.01 µM: 98%
SN12C [5]
  growth at 0.01 µM: 88%
HCT-116 [6]
  growth at 0.001 µM: 95%
HCT-15
  growth at 0.001 µM: 94%
UACC-257
  growth at 0.001 µM: 95%
MOLT-4
  GI50: 2.03 µM
  LC50: > 100 µM
  TGI: 6.82 µM
KM12 [7]
  GI50: 1.92 µM
  TGI: 4.87 µM
  CC50: 15.3 µM
UACC-62
  GI50: 4.67 µM
  TGI: 18.1 µM
  CC50: 44.4 µM
OVCAR-5
  GI50: 4.84 µM
  TGI: 19.2 µM
  CC50: 48.3 µM
BT-549 [8]
  growth at 0.01 µM: 91%
T47D
  growth at 0.01 µM: 86%
A498
  GI50: 3.87 µM
  LC50: 44.1 µM
  TGI: 16.7 µM
UO-31 [9]
  GI50: 2.18 µM
  TGI: 6.54 µM
  CC50: 31.7 µM
BT-549 [10]
  GI50: 2.66 µM
  TGI: 11.2 µM
  CC50: 43.1 µM
SN12C [11]
  growth at 1 µM: -57%
UO-31 [12]
  growth at 1 µM: 19%
MDA-MB-231
  growth at 1 µM: -13%
NCI-H322M
  growth at 10 µM: 80.7%
HOP-92
  growth at 10 µM: -65%
KM12 [13]
  growth at 10 µM: -100%
